Experimental data from the EternaBench riboswitch data.

Test system: MS2 coat protein
Assay: apparent Kd, MS2 coat protein; higher = weaker binding; RNA-MaP array; FMN 200 µM where present
Summary of the method: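 Green signal from SNAP-549-labelled MS2 coat protein was normalised to red-channel RNA signal and to the median Fmax of control clusters. The protein was titrated from 0.7 or 1.5 nM, doubling to 3 µM, without and then with constant ligand, over designs transcribed by stalled E. coli RNA polymerase on Illumina sequencing-chip clusters, in 100 mM Tris-HCl pH 7.5, 80 mM KCl, 4 mM MgCl2, BSA, DTT, yeast tRNA and Tween-20. The apparent Kd is the median of filtered per-cluster binding-curve fits.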

[1] = designed as: OFF switch for flavin mononucleotide, no ligand
[2] = ligand present: flavin mononucleotide, designed as: OFF switch for flavin mononucleotide
[3] = designed as: ON switch for flavin mononucleotide, no ligand
[4] = ligand present: flavin mononucleotide, designed as: ON switch for flavin mononucleotide

Sequence	apparent Kd [1] [nM]	apparent Kd [2] [nM]	apparent Kd [3] [nM]	apparent Kd [4] [nM]
UCUUACGGAGGAUAUACAUGAGGAUCACCCAUGUAUGGUACGUUGGCUCUACCUUAUAGUAGAAGGCCGGAAGG	37	233	–	–
UCUUUACAUGAGGAUCACCCAUGUGAGGAUAUGGAUUCGCUGGCCGUAGCCAGUGGAUCCAGAAGGCGCGUGAU	74.7	64.9	–	–
UGAACUAUGUAGAAGGCCCAUAUUUAUACUUAGGGAGGAUAUACAUGAGGAUCACCCAUGUAUAGAGCAAGUGGACUUGUCACU	17.9	20.2	–	–
UGAACUUCAGAGAAGGUCGAACGGCAACGGUUCGAAGGAUAUCUGGAAACAUGAGGAUCACCCAUGUAACCGGGUGGAUGUCCU	58.9	291	–	–
UGAGCCUCGUGAGGAUAUACAUGAGGAUCACCCAUGUAAUAAAGUGAACGGAGGAAACUCCGAAUGUAGAAGGCACGAGGCUUA	18.7	146	–	–
UGAGGACAUGAGGAUCACCCAUGUAAGGAUAUGCGGAGAGAUUGGAGAGGUCGAGGAGGCAGAAGGUACAGGAC	143	74.7	–	–
UGAUAACAUGUAGGAUAUCCAGCAUUGACCAUCGGAGAAGGACAUGAGGAUCACCCAUGUACCGAUACAAUGGGAUAACGCAAU	15.4	18	–	–
UGAUAACAUGUAGGAUAUGCAGCAUUGACCACUGCAGAAGGACAUGAGGAUCACCCAUGUAUCCAUACUAUGGGAUCACGCAAU	24	85.5	–	–
UGAUACAUGAGGGUCUCCCAUGACAUGAGGAUCACCCAUGUGCAGGAUAUACGUGUGAUAAUAUAGUAGAAGGGCAGUCUAUGU	345	577	–	–
UGAUAGCACAGAGGAUAUGCGUUGUGUUAUCUCUACAUGAGGAUCACCCAUGUAGAAGGCUGUGCUAUCUAAGUCGGAAACGAU	5.57	7.16	–	–
UGAUAGGACAGAGGAUAUACCGAUAGGAUCUACUAUCGAACAAUCCUCACAUGAGGAUCACCCAUGUAGAAGGCUGUCCUAUCU	25.2	284	–	–
UGAUAGGACAGAGGAUAUACGUAUAAAUAUCCUCACAUGAGGAUCACCCAUGUAGAAGGCUGUCCUAUCUAAGUCGGAAACGAC	15.6	317	–	–
UGAUAGGACAGAGGAUAUACGUAUAAUUACCUCUACAUGAGGAUCACCCAUGUAGAAGGCUGUCCUAUCUAAGUCGGAAACGAC	5.99	6.88	–	–
UGAUAGGACAGAGGAUAUACGUGCUAGAGAUACUAGCAAAAUUUCCUCACAUGAGGAUCACCCAUGUAGAAGGCUGUCCUAUCU	47.8	1100	–	–
UGAUCACAUGAGGAUCACCCAUGUCAGGAUAUCGUCACUGGAGCUUCGGCUCCAGUGACGAGAAGGGAUAUAAU	91.5	197	–	–
UGAUCGAGAGAUCUUAGAUUCUGCAAGGAUAUGCAAGAGUUGCGCUUUACAUGAGGAUCACCCAUGUAGAAGGUGUAGAGUCUA	6.27	6.62	–	–
UGAUCUUUUGUUAGGAUAUGCUGUUUUUUUUUACAGCAGAAGGGACAUGAGGAUCACCCAUGUCUUGUCAUAAA	11.3	18.6	–	–
UGCACCAACGAGAAGGCACAGAUCCAGCUCUUGACAUGAGGAUCACCCAUGUGAGGAUAUCGUAGGUGCGCAUUGGGACAAUCU	11.9	103	–	–
UGCACGAGGCAAGGAUAUGCUGACAUGAGGAUCACCCAUGUGAGCAUGGGUCUGGUACGGGAUCAGCAGAAGGUGCACCGAGGU	36.8	27.4	–	–
UGCAGACGAGGAUAUGAUUAAUAAUACAUGAGGAUCACCCAUGUAAUACUGAUCUAUGGAUCAGAAGGCGUCUGCU	17.3	14.6	–	–
UGCAUGCUAGGAUAUACGGGACAUUAGGGUUCGUCGUAUGGACAUGAGGAUCACCCAUGUAGAAGGAGCGUGCU	18.6	44.5	–	–
UGCCGCAACAACGCGGCGUCACAUGAGGAUCACCCAUGUUCACAGGAUAUGCGAUAGCCAACGAAGCAGAAGGGUGAUUACUUA	–	–	53.7	219
UGCCGUAGAGGAUAUACAUUGAAUUUGAUUCAUGUAAAACUACAUGAGGAUCACCCAUGUAGAAGGCUAUGGCU	17.9	34.4	–	–
UGCGGUAGAGGAUAUACGUAGAUACAGAUUCAUGUAGAACUACAUGAGGAUCACCCAUGUAGAAGGCUAUCGCU	39.2	482	–	–
UGCGUACAAGCGGACAUGAGGAUCACCCAUGUAUUGUUAUGCGAGGAUAUCGGGAAGCAGGAUUCCGAGAAGGUGCGGUGAGCC	–	–	19.2	17.7
UGCUACAUGAGGAUCACCCAUGUAAUGUGGGAAUCGUUAGGACAGGAUAUGAUUGUAUUGUUUUUUCAGAAGGGUCAUUACUUU	302	303	–	–
UGCUACAUGAGGAUCACCCAUGUAAUGUGGGAUUCGUUAGGACAGGAUAUGAUUGUAUAGUUUUUUCAGAAGGGUCAUUACUUU	69.2	135	–	–
UGCUACGUUUCGUAGCAGUGUCAUCGAGAAGGCCCUGACAUGAGGAUCACCCAUGUUGUUACAUGGGAGGAUAUCGAUGAUACG	–	–	12	4.9

Sequence	apparent Kd [1] [nM]	apparent Kd [2] [nM]	apparent Kd [3] [nM]	apparent Kd [4] [nM]
UGCUAGAACCUAGGAUAUCCUGGGUUGGUGGUGCUUGAUGACCGGACAUGAGGAUCACCCAUGUAGGAGAAGGAGGUUGUUAAG	60.6	112	–	–
UGCUGACGAGGAUAUACAUGAGGAUCACCCAUGUUGGUUCAGCGACUUCGGUCGCAAUGUAGAAGGCGUCAGCU	410	277	–	–
UGCUGGGAAUCAGGAUAUACGUGGUAUCCUGAGCACAUGAGGAUCACCCAUGUAGAAGGGAUUCCGCGGUGAGAUUCCGAAACA	4.97	5.45	–	–
UGCUGUGUCAGAGGAUAUACACCUAUAAUCCAUUGCAAAUAGCGAUGGACAUGAGGAUCACCCAUGUAGAAGGCUGUCACAGCA	214	647	–	–
UGCUUCGUGUAAGGAUAUGCUGCCGUUUCGGCUGCAGAAGGUACUAUAAUACAUGAGGAUCACCCAUGUCUCUCGCUUUGCGGG	–	–	55.9	26.6
UGGACGGGAGGAUAUACAUGAGGAUCACCCAUGUAAAAUUGUAUAAUAUAUAGUUCGUGUAGAAGGUUUGUUUU	49.6	44.7	–	–
UGGACUGGGCAGAAGGGACAUGAGGAUCACCCAUGUCUUGGGCUACUUCAGUCAGGAUAUGCCCGUUGAAUAUCCGUGCAUCAA	10.2	52.6	–	–
UGGAUCAUGGGAGGAUAUCCUCAAGAGACAUGAGGAUCACCCAUGUAUUAUAAGCCGAAAGGCAUGGAGAAGGCCCAUGAUCCU	–	–	50.3	19
UGGAUGUAGGAGAAGGAGGACUUCAUGAGGAUCACCCAUGUGUUAGGACUUAGGAUAUUUGACAACAUGAGGAUCACCCAUGUG	–	–	60	52.7
UGGCCAAGAGGAUAUACAUGAGGAUCACCCAUGUCCAUCCUGAUGGAUAGGGCCGAGUGUAGAAGGCUUGGUCC	32.6	18	–	–
UGGGUAAAUGUAGGAUAUUUAUAUUAAUAGUAUGGAGAAGGACAUGAGGAUCACCCAUGUACAGGGAGUUACCCAUUUCCUCUC	670	662	–	–
UGGUAACAUGAGGAUCACCCAUGUCAAGAGAAUCAAGGAUAUGGUAAGUAAUAAGAGAAUCUAGAAGGUGAAGUUG	–	–	96.2	69.1
UGGUAACAUGAGGAUCACCCAUGUCAGGAUAUCAGUAAGAAUAGAUUAGAGUAGAAGAUGAGAAGGGACUAUAU	31.9	29.5	–	–
UGGUACAACGGAGGAUAUCAUGUAGAUACAUGAGGAUCACCCAUGUCGAUGGAGACAUCGGAGAUUGAGAAGGCCGUUGUACCU	–	–	692	30.1
UGGUACAUGGGAGGAUAUCAUGUAUUCACAUGAGGAUCACCCAUGUCGAUGGAGACAUCGGAGAUUGAGAAGGCCCAUGUACCU	–	–	1270	46.9
UGGUACAUGGGAGGAUAUCGUGUAGACACAUGAGGAUCACCCAUGUCGAUGGAGACAUCGGAGAUCGAGAAGGCCCAUGUACCU	–	–	84.6	8.81
UGGUACAUGGGAGGAUAUGGAGUGAAGACAUGAGGAUCACCCAUGUUAUAAAUGCCGAGAGGCAACUAGAAGGCCCAUGUACCU	–	–	77.7	14.3
UGGUACAUGGGAGGAUAUGGGACAUGAGGAUCACCCAUGUGAAAAUUAAAUAUGCCGAUAGGCAACUAGAAGGCCCAUGUACCU	–	–	33.1	15.4
UGGUACAUGGGAGGAUAUGGGUUGAUAACAUGAGGAUCACCCAUGUUAAAUAUCGCGAGAGCGAACUAGAAGGCCCAUGUACCU	–	–	715	45.1
UGGUACUAGAGAGGAUAUGGGAAGAUACAUGAGGAUCACCCAUGUUUAAGAAUGCCGAGAGGCAACUAGAAGGCCCUAGUACCU	–	–	490	31.5
UGGUACUAGGGAGGAUAUGGGAAGAUACAUGAGGAUCACCCAUGUUUAAGAAUACCGAGAGGCAACUAGAAGGCCCUAGUACCU	–	–	192	13.3
UGGUACUAGGGAGGAUAUGGGAAGAUACAUGAGGAUCACCCAUGUUUAAGAAUGCCGAGAGGCAACCAGAAGGCCCUAGUACCU	–	–	8.27	5.57
UGGUACUAGGGAGGAUAUGGGAAGAUACAUGAGGAUCACCCAUGUUUAAGAAUGCCGAGAGGCAACUAGAAGGCCCUAAUACCU	–	–	400	19.1
UGGUACUAGGGAGGAUAUGGGAAGAUACAUGAGGAUCACCCAUGUUUAAGAAUGCCGAGAGGCAACUAGAAGGCCCUAGUACAU	–	–	537	18.7
UGGUACUAGGGAGGAUAUGGGAAGAUACAUGAGGAUCACCCAUGUUUGAGAAUGCCGAGAGGCAACUAGAAGGCCCUAGUACCU	–	–	430	18.1
UGGUACUAGGGAGGAUAUGGGCAGAUACAUGAGGAUCACCCAUGUUUAAGAAUGCCGAGAGGCAACUAGAAGGCCCUAGUACCU	–	–	553	25.5
UGGUCAUGAUCAGGAUAUUAACAUGGGCUACAUUAAGAAGGGAUAGUGAGAUACGAACAUGAGGAUCACCCAUGUUGUGUUGUU	–	–	26.8	21.2
